GPR7 antag: GPR7 receptor antagonists, primary screen, cell-based, fluorescence, single concentration | Neuropeptides B/W receptor type 1 (Homo sapiens), P48145 | GPR7-expressing cells, fluorescence antagonist assay | inhibition, % at 4.4 µM | actives 1.1% (n = 290,000); in the data active means inhibition above about 16%, passing the limit was not always enough;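 further: cells stimulated with the agonist NPW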
Target sequence (P48145 whole entry, looked up): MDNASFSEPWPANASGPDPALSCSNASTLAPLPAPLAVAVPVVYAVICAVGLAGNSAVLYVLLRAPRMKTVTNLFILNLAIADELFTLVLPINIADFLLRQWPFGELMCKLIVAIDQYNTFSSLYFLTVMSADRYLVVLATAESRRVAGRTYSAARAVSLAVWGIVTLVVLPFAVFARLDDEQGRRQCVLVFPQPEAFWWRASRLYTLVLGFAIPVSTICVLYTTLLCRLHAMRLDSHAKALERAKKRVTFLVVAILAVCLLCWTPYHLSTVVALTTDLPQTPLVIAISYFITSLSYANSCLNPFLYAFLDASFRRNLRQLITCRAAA
OX1R antag-1: antagonists of human orexin 1 receptor (OX1R); Orexin/Hypocretin receptor type 1 (Homo sapiens), O43613; OX1R-expressing cells, FRET antagonist read-out; inhibition, % at 6.6 µM; actives 1.8% (n = 330,000); AID 485270, 2010; in the data active means inhibition mostly above about 38%, no sharp cut-off; inactive means mostly below about 40%
CHO parental Ca: ATP-evoked calcium signal inhibitors, parental CHO, primary screen, counter-screen for OX1R antagonist project, cell-based, fluorescence, Fluo-8 calcium dye. parental CHO-K1, ATP-induced calcium, Fluo-8 fluorescence. inhibition, % at 5.6 µM. actives 0.63% (n = 330,000). AID 463079, 2010;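 active means inhibition above that plate's mean sample inhibition plus 3 SD, cut at about 26% in these data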
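Assay system: untransfected parental CHO cell line. Also added: ATP agonist challenge. Dosing: one dose, 5.6 µM nominal. Measured by: Fluo-8 fluorescence. Read-out: % inhibition. Benchmarks: ATP wells versus no-ATP DMSO wells. Repeats: no replicates.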
OX1R antag-2: OX1R (HCRTR1) antagonists, primary screen, fluorescence, CHO/OX1R cells, Fluo-8 calcium, orexin A; Orexin/Hypocretin receptor type 1 (Homo sapiens), O43613; Fluo-8 calcium fluorescence; inhibition, % at 5 µM; actives 0.43% (n = 330,000);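 active means inhibition above its plate's threshold, mean inhibition of all tested compounds on the plate plus 3 SD, cut at about 37% in these data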
GalR3 antag: GalR3 antagonists in HEK293 cells, primary screen, cell-based, fluorescence readout | HEK293 GalR3-CNG cAMP membrane potential fluorescence; galR3 body fused to GalR1 C-terminus | AID 651719, 2012 | Galanin receptor type 3 (Homo sapiens), O60755 | inhibition, % at 3 µM | actives 0.44% (n = 360,000);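 active means inhibition above the screen-wide average plus 3 SD, cut at about 13% in these data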;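 further: forskolin and galanin both at EC90 stimulate the cells; cAMP rise reported by CNG channel membrane potential dye signal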
Target sequence (O60755 1-299 limits assumed): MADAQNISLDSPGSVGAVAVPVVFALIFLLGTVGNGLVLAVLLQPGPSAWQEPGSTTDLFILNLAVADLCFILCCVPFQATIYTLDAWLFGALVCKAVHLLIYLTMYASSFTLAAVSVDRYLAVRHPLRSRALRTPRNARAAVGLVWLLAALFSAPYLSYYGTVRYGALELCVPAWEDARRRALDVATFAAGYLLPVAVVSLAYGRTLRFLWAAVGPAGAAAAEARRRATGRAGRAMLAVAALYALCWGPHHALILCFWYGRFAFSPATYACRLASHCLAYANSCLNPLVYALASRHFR
GalR3 conf: GalR3 antagonist hit confirmation, cell-based, fluorescence, triplicate. shares compounds with GalR3 antag. HEK293 GalR3 CNG cAMP biosensor, membrane potential fluorescence; galR3 fused to GalR1 carboxy tail; challenged with forskolin and galanin at EC90. inhibition, % at 3 µM. actives 59% (n = 1,600);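 active means inhibition above the primary screen's cutoff, the mean inhibition of all screened compounds plus 3 SD, cut at about 13% in these data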
HEK-CNG parental: nonspecific cAMP agonists in parental HEK-CNG cells, counter-screen for GalR3 antagonist project, cell-based, fluorescence, high throughput; HEK293-CNG parental cells, cAMP membrane potential fluorescence; normalised: DMSO wells 0%, forskolin wells 100%; shares compounds with GalR3 antag; activation, % at 3 µM; actives 10% (n = 1,600); in the data active means activation above about 1.3%
Each line names hits and unclear results; the compound was inactive in the other large screens (follow-up assays come after a bar, where shown); ! = not active in a repeat. An excerpt weighted towards active compounds, which were near 3.1% of everything screened.

COc1cc(CC2COC(=O)C2(O)Cc2ccc(O)c(OC)c2)ccc1O (configuration not stated)	GalR3 antag 48 (no result: GPR7 antag) | GalR3 conf inactive | HEK-CNG parental inactive
O=C1OCc2ccc(NC(=O)c3sccc3Cl)cc21	GalR3 antag 15 | GalR3 conf inactive | HEK-CNG parental inactive
Cn1ccc2c(-c3ccc4c(c3)OCCO4)cc3c(c21)C1CCC3C1 (configuration not stated)	none (no result: GPR7 antag, OX1R antag-1, CHO parental Ca, OX1R antag-2)
COc1ccc(CNC(=O)C(OC(=O)c2cccs2)C(C)C)cc1 (configuration not stated)	none
CS(=O)(=O)c1ccc(Cl)c(NC(=O)C2CCCCN2S(=O)(=O)c2ccccc2)c1 (configuration not stated)	none (no result: GPR7 antag)
COc1ccccc1OCC(=O)Nc1ccccc1C(=O)NCc1cccnc1	none
COc1cc(NC(=O)c2cc(C)on2)cc(C(=O)Nc2cccc(C(F)(F)F)c2)c1	none (no result: GPR7 antag) | GalR3 conf inactive | HEK-CNG parental inactive
CC(NC(=O)c1cc(COc2ccc3ncccc3c2)on1)c1ccc(F)cc1 (configuration not stated)	CHO parental Ca 51, OX1R antag-2 43, GalR3 antag 29 | GalR3 conf 86 | HEK-CNG parental inactive
COC(=O)c1c(-c2ccc(OC)cc2)sc2cc3c(cc12)OCO3	GalR3 antag 13 (no result: GPR7 antag) | GalR3 conf 18 | HEK-CNG parental inactive
CCOC(=O)c1nnc(-c2ccccc2)nc1N1CC(C)OC(C)C1 (configuration not stated)	none
CCOC(=O)c1oc2c(c1C)/C(=N/O)CCC2	GalR3 antag 13 | GalR3 conf inactive | HEK-CNG parental inactive
CCC(C)n1c(=N)c(C#N)cc2c(=O)n3ccccc3nc21 (configuration not stated)	none
C=C1[C@@H](C)CN[C@@H]1CCO	none (no result: GPR7 antag, OX1R antag-1, CHO parental Ca, OX1R antag-2)
CC1=CC(O)(c2ccccn2)P(=O)(c2ccccc2)C=C1C (configuration not stated)	none (no result: GPR7 antag, OX1R antag-1, CHO parental Ca, OX1R antag-2)
COc1ccc(CCN2C(=O)C=CC2=O)cc1OC	none (no result: GPR7 antag, OX1R antag-1, CHO parental Ca, OX1R antag-2)
CCCn1c(N)c(N(CCOC)C(=O)c2cc3ccccc3cc2OC)c(=O)[nH]c1=O	none (no result: GPR7 antag)
CCOc1ccc(N2C(=O)CC(NC3CCN(C(=O)c4cccs4)CC3)C2=O)cc1 (configuration not stated)	none
CCOC(=O)N1CCN(S(=O)(=O)c2ccc(C(=O)N(CCN(C)C)c3nc4ccc(CC)cc4s3)cc2)CC1	none
c1ccc(CNc2ncnc3ccccc23)cc1	GalR3 antag 93 | GalR3 conf 86 | HEK-CNG parental inactive
CCCCC[C@@H](/C=C/C1C(=O)C=C[C@H]1C/C=C\CCCC(=O)OC)OC(C)=O (some centres not stated)	GalR3 antag 59 (no result: GPR7 antag, OX1R antag-1, CHO parental Ca, OX1R antag-2) | GalR3 conf 90 | HEK-CNG parental inactive
COc1ccccc1-n1c(-c2ccccc2)c[n+]2c1CCc1ccccc1-2	GPR7 antag 28, GalR3 antag 53 | GalR3 conf 68! | HEK-CNG parental 1.6
Cc1ccccc1N=Nc1ccc(O)c2ncccc12	none
COc1cc2ccccc2c2c1CCCC2=O	none (no result: GalR3 antag) | GalR3 conf inactive | HEK-CNG parental inactive
CC(=O)NCCC1CCN(c2nc3nonc3nc2N(C)Cc2ccccc2)CC1	GalR3 antag 19.6 | GalR3 conf inactive | HEK-CNG parental inactive
Nc1nnc(SCC(=O)NCCOc2ccccc2)s1	GalR3 antag 17.9 | GalR3 conf inactive | HEK-CNG parental inactive
O=C(CSc1nnc(CNC(=O)c2ccc(F)cc2)o1)NCCc1ccccc1	none
CC(C)(C)c1cc(CCC(=O)NNC(=O)c2ccncc2)cc(C(C)(C)C)c1O	none (no result: GPR7 antag)
O=C(O)c1ccc(Sc2nnnn2-c2ccccc2)c([N+](=O)[O-])c1	none
COCCn1c(SCCCC(=O)c2ccc(Br)cc2)nnc1-c1ccncc1	GalR3 antag 17.9 | GalR3 conf 38.4 | HEK-CNG parental inactive
O=C(Nc1ccccc1)c1ccc(NCC2CCCO2)c([N+](=O)[O-])c1 (configuration not stated)	none
CCOc1ccc(-c2nnc(-c3cccs3)o2)cc1	none
CCCCCn1c2c(c(=N)c3ccccc31)CCC2	none
COc1ccc(-c2noc(CCC(=O)NCCCN3CCC(Cc4ccccc4)CC3)n2)cc1	GPR7 antag 28.9, GalR3 antag 76.3 | GalR3 conf inactive | HEK-CNG parental 6.1
O=C(NCC(F)(F)F)c1ccc2sc([C@@H]3O[C@H](CO)[C@H](O)[C@H](O)[C@H]3O)nc2c1	GalR3 antag 40 (no result: GPR7 antag, OX1R antag-1, CHO parental Ca, OX1R antag-2) | GalR3 conf inactive | HEK-CNG parental inactive
CCCCCCCCCCn1c2c(c(=N)c3c1CCC3)CCC2	GPR7 antag 77.4, OX1R antag-2 48.1, GalR3 antag 28.2 | GalR3 conf 38.7 | HEK-CNG parental 23.8
Cc1cccc2c(=O)cc(C(F)(F)F)[nH]c12	none
O=C(CCn1ccc2cc(S(=O)(=O)N3CCCC3)ccc21)NCCc1ccccc1	none
COc1cc2ccccc2cc1C(=O)N1CCc2ccccc21	none (no result: GPR7 antag, OX1R antag-1, CHO parental Ca, OX1R antag-2)
COc1ccc2c(c1)[C@@H](NC(=O)C(F)(F)F)[C@@H]1CCCC[C@]21c1ccccc1	none (no result: GPR7 antag, OX1R antag-1, CHO parental Ca, OX1R antag-2)
COCC(COS(N)(=O)=O)Cc1ccccc1 (configuration not stated)	none (no result: GalR3 antag) | GalR3 conf inactive | HEK-CNG parental inactive
O=C1Nc2ccccc2C1=O	none (no result: GPR7 antag)
Cc1cc(C(=O)N2CCC(C)(C(=O)NS(=O)(=O)C3CC3)C2)n(C(C)(C)C)n1 (configuration not stated)	none (no result: GPR7 antag, OX1R antag-1, CHO parental Ca, OX1R antag-2)
CCn1cc(CN(C)S(=O)(=O)c2ccc3ccccc3c2)c(C)n1	GalR3 antag 71.1 | GalR3 conf 102.8 | HEK-CNG parental inactive
CCC(=O)c1ccc(OCC(=O)Nc2cccc(S(=O)(=O)N3CCCCCC3)c2)cc1	GalR3 antag 98 (no result: GPR7 antag, OX1R antag-1, CHO parental Ca, OX1R antag-2) | GalR3 conf 97 | HEK-CNG parental inactive
O=C1NC[C@H](CCCCN2C[C@H](Cc3ccccc3)N(CCc3ccccc3)C(=O)C2=O)N(CC2CCCCC2)C1=O	none (no result: GPR7 antag, OX1R antag-1, CHO parental Ca, OX1R antag-2)
FC(F)(F)c1cnc(NNC(=S)Nc2ccccc2Cl)c(Cl)c1	GalR3 antag 55 | GalR3 conf inactive | HEK-CNG parental inactive
COc1ccc(C2=Nn3c(nnc3-c3ccccc3Cl)SC2)cc1OCC1CC1	none (no result: GPR7 antag)
Cc1cccc(C)c1-n1nnnc1C1(C)CCC(=O)N1Cc1cccs1 (configuration not stated)	none (no result: GPR7 antag, OX1R antag-1, CHO parental Ca, OX1R antag-2)
CCOC(=O)COc1cccc2c(=O)n(CC(=O)NCc3ccc(F)cc3)ccc12	GalR3 antag 15 | GalR3 conf 22 | HEK-CNG parental inactive
NC(=O)c1c(-c2ccc(Cl)cc2Cl)csc1NC(=O)Cc1ccccc1	OX1R antag-1 57.9, CHO parental Ca 55.7, GalR3 antag 95.1 | GalR3 conf 113.4 | HEK-CNG parental inactive
COc1cc2c(cc1OC)-c1cc(Nc3ccc(N(C)C)cc3)nc(=O)n1CC2	GalR3 antag 36 | GalR3 conf 55 | HEK-CNG parental inactive
Cc1cc(C)c2nc(N3C(=O)C(O)=C(C(=O)c4ccco4)C3c3cccc(O)c3)sc2c1 (configuration not stated)	GalR3 antag 14 (no result: GPR7 antag) | GalR3 conf inactive | HEK-CNG parental inactive
